Source: PubChem
Only some compounds are listed: those with a hit (about 2.6% of all), similar ones and a draw of the others.
iPSC survival up – increases survival of single human iPS cells | hiPSC single-cell survival, ATPlite luminescence; 100% = ROCK inhibitor wells, 0% = DMSO | survival enhancement, % at 20 µM | 0.044% of 360,000 active; in the data active means survival enhancement above about 18%;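 further: cells exposed to compounds for 16 hours before the ATP read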
MC4R ag barr – human MC4R agonism via beta-arrestin; P32245; U2OS MC4R beta-arrestin complementation, luminescence; percent of melanotan II response, DMSO zero; activation, % at 8.9 µM; 0.98% of 360,000 active; AID 540308;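 active means activation above a per-plate cutoff, the mean activation of sample wells on that plate plus 3 SD, cut at about 8% in these data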
Granule exo inh – lytic granule exocytosis inhibition; TALL-104 LAMP-1 surface exposure, flow cytometry; cells stimulated with thapsigargin and PMA; inhibition, % at 10 µM; 0.66% of 360,000 active; AID 651702;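 active means inhibition above about 55%, limit read from the data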
ABCB6 inh MLPCN – blocks the human ABCB6 transporter; Q9NP58; AID 602162; K562-ABCB6 porphyrin accumulation, flow cytometry, 1 h; stronger effect = lower value; 0.19% of 360,000 active; fluorescence ratio to DMSO, % at 10 µM;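 active means fluorescence ratio to DMSO below 75%, the collection mean minus 3 SD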;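 further: signal is porphyrin accumulated inside mitochondria; 100% equals median channel fluorescence of DMSO control wells; lower ratio means ABCB6 inhibition with less porphyrin fluorescence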
Target sequence (Q9NP58 whole entry, looked up): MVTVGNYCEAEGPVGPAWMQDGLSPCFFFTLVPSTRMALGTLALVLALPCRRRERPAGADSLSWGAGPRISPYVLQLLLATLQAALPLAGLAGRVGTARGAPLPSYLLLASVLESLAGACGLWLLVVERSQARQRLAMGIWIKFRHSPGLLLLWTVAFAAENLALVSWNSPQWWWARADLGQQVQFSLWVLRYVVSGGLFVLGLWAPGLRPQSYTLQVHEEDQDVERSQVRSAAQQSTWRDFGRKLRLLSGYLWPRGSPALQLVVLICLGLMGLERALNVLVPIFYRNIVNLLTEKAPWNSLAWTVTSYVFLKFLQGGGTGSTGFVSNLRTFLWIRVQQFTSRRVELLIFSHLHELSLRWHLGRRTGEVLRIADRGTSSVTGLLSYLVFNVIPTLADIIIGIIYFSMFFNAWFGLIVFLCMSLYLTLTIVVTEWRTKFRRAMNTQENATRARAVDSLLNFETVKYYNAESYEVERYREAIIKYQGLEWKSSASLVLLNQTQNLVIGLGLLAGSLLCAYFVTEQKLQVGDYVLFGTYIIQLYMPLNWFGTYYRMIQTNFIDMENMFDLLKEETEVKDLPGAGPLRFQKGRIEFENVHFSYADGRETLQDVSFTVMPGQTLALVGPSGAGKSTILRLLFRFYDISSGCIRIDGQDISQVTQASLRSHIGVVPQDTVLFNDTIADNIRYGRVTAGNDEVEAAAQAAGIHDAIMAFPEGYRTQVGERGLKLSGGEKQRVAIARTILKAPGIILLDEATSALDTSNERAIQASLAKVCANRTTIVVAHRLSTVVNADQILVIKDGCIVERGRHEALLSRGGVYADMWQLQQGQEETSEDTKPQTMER
Tb MetRS inh – Trypanosoma brucei MetRS inhibition; purified T. brucei MetRS, ATP depletion, Kinase-Glo luminescence; inhibition, % at 11.9 µM; AID 624268; 0.4% of 360,000 active;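 active means inhibition above a per-plate cutoff of the control wells' mean inhibition plus 3 SD, cut at about 5.5% in these data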;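 further: 0% = DMSO wells median and 100% = median of wells with control inhibitor compound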
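Dosing: 11.9 µM compound single dose, 0.9% DMSO; Assay system: purified T. brucei MetRS enzyme; Measured by: Kinase-Glo luciferase luminescence reporting remaining unconsumed ATP; Schedule: 15 min plus 2 h at 25 °C.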
MC4R antag cAMP – human MC4R antagonism in cAMP assay. MC4R-expressing cells, MTII-stimulated cAMP, LANCE TR-FRET. inhibition, % at 6.5 µM. 0.48% of 360,000 active. AID 540295;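 active means inhibition above its plate's cutoff, the mean of tested wells on that plate plus 3 SD, cut at about 29% in these data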;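 further: 0% = Melanotan II alone and 100% = Melanotan II plus saturating MCL0020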
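Assay system: U2OS-MC4R stable cell line; Also added: Melanotan II; Technique: Eu-cAMP/anti-cAMP TR-FRET, emission 671 nm; Times: 30-min compound, 1-h challenge, 1-h detection, room temperature.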
ABCB6 blocker 1 – blocks the human ABCB6 transporter | AID 602430 | shares compounds with ABCB6 inh MLPCN | ratio response (% of DMSO), % at 10 µM | K562-ABCB6 porphyrin accumulation, flow cytometry, 1 h; stronger effect = lower value | 700 tested, under 10 active;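 active means repeat-averaged ratio response below 75% of DMSO, the collection mean minus 3 SD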;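 further: median porphyrin fluorescence at 575 nm with 488 nm excitation from mitochondria; lower ratio means less porphyrin signal so ABCB6 inhibition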
Numbers without * were called inactive; · = no result given.

SMILES | iPSC survival up | MC4R ag barr | Granule exo inh | ABCB6 inh MLPCN | Tb MetRS inh | MC4R antag cAMP | ABCB6 blocker 1
CCCCCN(C(=O)CCC(=O)OCc1cc(C)ccc1C)c1c(N)n(CCCC)c(=O)[nH]c1=O | 0.3 | -0.6 | -0.5 | 99.0 | -0.3 | 9.5 | 100.0
Cc1nc2ccc(NC(=O)C3=NN(C)C(=O)CC3)cc2s1 | 0.1 | -2.0 | 6.5 | 100.0 | -0.4 | 8.4 | ·
Cc1ccc2nc(C(C)(C)C)c(Cc3ccccc3C(F)(F)F)n2c1 | -0.3 | · | -1.0 | 104.0 | -1.4 | · | ·
CCCNC(=O)CCc1nnc2ccc(N3CCC(C)CC3)nn12 | 0.2 | -2.5 | -11.8 | 98.0 | -0.7 | 8.2 | 95.0
O=C(N/N=C/c1ccc(OCc2ccc(F)cc2)cc1)c1ccccc1 | -0.4 | 4.9 | -7.6 | 100.0 | 0.5 | -1.3 | ·
COc1ccccc1Cn1nnc2c(=O)[nH]c(C3CCN(C(=O)c4ccc(C)cc4)CC3)nc21 | 9.5 | -1.6 | -1.4 | 112.0 | -0.9 | 3.4 | 100.0
CC(=O)c1c(C)[nH]c(C(=O)OCC(=O)NCCc2ccc(F)cc2)c1C | 0.2 | -0.1 | -1.5 | 94.0 | 1.3 | 4.2 | ·
CC(C)(C)NC(=O)c1cccc(NC(=O)c2cccc(O)c2)c1 | 1.0 | 0.3 | 1.0 | 63.0* | -1.1 | 3.5 | 101.0
CC(=O)N1CCSc2ccc(S(=O)(=O)NCCc3ccc(Cl)cc3)cc21 | 0.4 | 2.4 | 1.6 | 100.0 | -0.7 | 3.6 | ·
COc1ccc(-n2nc(C(=O)NCC3CCCO3)c3ccccc3c2=O)cc1 (centres undefined) | -0.5 | -1.4 | -0.3 | 16.0* | -0.4 | 11.4 | 99.0
Cc1cnc(C(=O)OCc2ccc(Br)cc2)cn1 | -0.6 | -1.6 | -15.9 | 73.0* | -0.1 | 4.1 | 104.0
CCSc1nc(C)c(C)c(=O)[nH]1 | 0.6 | -1.5 | 16.7 | 72.0* | -0.9 | -0.1 | 98.0
CCN(C(=O)Cn1cc(C(F)(F)F)ccc1=O)c1c(N)n(Cc2ccccc2)c(=O)[nH]c1=O | -0.5 | 0.2 | -1.2 | 97.0 | -0.4 | -0.3 | ·
CC1CCN(c2ccc3nnc(CCC(=O)NCCCOC(C)C)n3n2)CC1 | 0.2 | -0.5 | -4.0 | 99.0 | -0.4 | 1.9 | 99.0
COc1ccccc1C(=O)Nc1cc(-c2ccc(C)cc2)no1 | -0.4 | -2.7 | 32.9 | 69.0* | 0.1 | 9.0 | 97.0
Cc1ccc(CN(C)C(=O)c2ccccc2Oc2ccccc2)o1 | -0.5 | -3.1 | 3.9 | 67.0* | -0.9 | -5.1 | 98.0
COc1ccc([C@@H]2Sc3cc(OC)ccc3N(CCN(C(C)C)C(C)C)C(=O)[C@H]2OC(C)=O)cc1 | -3.2 | -1.2 | 3.8 | 51.0* | -0.1 | -5.4 | 101.0
O=C(NCC(c1cccs1)N1CCc2ccccc21)c1ccccc1 (centres undefined) | -0.3 | -1.3 | 1.2 | 95.0 | 0.2 | 1.5 | ·
Cc1nc2c(C(=O)N3CCOCC3)cnn2c(C)c1Cc1ccc(Cl)cc1 | -1.0 | 5.0 | 5.1 | 89.0 | -1.5 | -4.8 | 99.0
O=C(N/N=C/c1cc(Cl)cc([N+](=O)[O-])c1O)c1cccc(S(=O)(=O)N2CCOCC2)c1 | -0.4 | -6.3 | 3.9 | 105.0 | -0.1 | -3.5 | ·
COc1ccc(S(=O)(=O)N2CCC(C(=O)N[C@@H](C)C(=O)NCc3ccco3)CC2)cc1 | -2.2 | -1.5 | 2.6 | 101.0 | 0.2 | 14.0 | ·
Cn1nc(-c2ccc(C(=O)N3CCN(CCO)CC3)cc2)c2ccccc2c1=O | 6.3 | -0.3 | 7.6 | 72.0* | -0.3 | -3.4 | 97.0
COc1ccc([N+](=O)[O-])cc1NC(=O)C1CCCO1 (centres undefined) | 0.3 | -0.5 | 12.0 | 71.0* | -1.4 | 8.8 | 101.0
Cc1ccc(/C=N/NC(=O)c2nnn(-c3nonc3N)c2CSc2ccccc2)s1 | -0.3 | 1.7 | -0.5 | 99.0 | -1.2 | -0.2 | ·
COc1ccc2c(c1O)-c1ccccc1CCN(C)C2 | -2.3 | -0.6 | -2.5 | 103.0 | -1.3 | 2.4 | ·
SMILES | iPSC survival up | MC4R ag barr | Granule exo inh | ABCB6 inh MLPCN | Tb MetRS inh | MC4R antag cAMP | ABCB6 blocker 1
O=C(O)CC/C(=C\c1ccc(N2CCOCC2)c([N+](=O)[O-])c1)c1nc2ccccc2s1 | -0.7 | -3.0 | -1.9 | 95.0 | 0.2 | 0.0 | ·
CCN(CC)S(=O)(=O)c1cccc(-n2c(O)c(C=Nc3ccccc3C(=O)O)c3ccccc3c2=O)c1 | -0.3 | 0.5 | 0.4 | 74.0* | -0.8 | 12.5 | 83.0
CC(C)(C)N(Cc1ccccc1)C(=O)CCc1ccccc1 | 2.6 | 2.9 | -2.6 | 89.0 | -0.8 | 6.8 | ·
CC(C)c1cc(NCCOCCO)n2c(nc3ccccc32)c1C#N | -0.2 | 0.5 | -21.1 | 73.0* | -0.5 | 1.7 | 99.0
CCn1cc([N+](=O)[O-])c(C(=O)N2N=C3/C(=C/c4cccs4)CCCC3C2c2cccs2)n1 (centres undefined) | -1.2 | -1.7 | -0.9 | 66.0* | -0.5 | 3.8 | 100.0
CCSc1nc2sc3c(c2c(=O)[nH]1)CC(C)(CC)OC3 (centres undefined) | 5.9 | 0.4 | -2.4 | 61.0* | -0.8 | 6.5 | 97.0
Cc1nc2c(C(=O)N3CCOCC3)cnn2c(C)c1Cc1cccc(Cl)c1 | · | · | · | · | · | · | 98.0
CC(=O)Oc1ccc2c(=O)c(-c3ccccc3)coc2c1 | -0.4 | -0.3 | 1.9 | 88.0 | -0.4 | -9.3 | ·
CC1CCN(C(=O)CCc2nnc3ccc(N4CCC5(CC4)OCCO5)nn23)CC1 | -0.5 | -0.6 | -1.6 | 100.0 | -0.6 | 1.3 | 99.0
O=[N+]([O-])c1ccc(S(=O)(=O)Nc2nnc(C3CCCCC3)s2)cc1 | -0.2 | -1.3 | 6.0 | 91.0 | -0.1 | 7.5 | ·
CCOC(=O)C1CCN(C(=O)CCc2nnc3ccc(N4CCC(C)CC4)nn23)CC1 | -0.4 | -2.1 | 1.1 | 99.0 | -0.3 | 3.7 | 100.0
COc1ccc(CNC(=O)C2Cc3c(-c4ccc5c(c4)OCO5)ccnc3O2)cc1OC (centres undefined) | 0.2 | -2.1 | -11.6 | 96.0 | 0.1 | -13.8 | ·
CCC1CCCCN1C(=O)/C=C/c1ccc2c(c1)OCO2 (centres undefined) | 0.2 | 0.3 | -1.8 | 103.0 | -0.3 | 14.6 | ·
CC(C)(C)C(=O)Cn1c(=O)n(CC2CCCO2)c(=O)c2ccccc21 (centres undefined) | 0.6 | -2.1 | 2.7 | 102.0 | -1.0 | 5.2 | ·
Cc1cc(NC(=O)c2c(F)cccc2F)n(-c2nc3ccccc3[nH]2)n1 | -1.1 | 1.1 | 0.3 | 71.0* | -1.2 | -25.4 | 95.0
Cc1[nH]c2ccccc2c1-c1csc(NC(=O)CSCCO)n1 | 0.5 | -1.1 | 1.9 | 99.0 | 0.0 | 0.8 | ·
Cn1c(CNC(=O)CNC(=O)Cc2ccc(Cl)cc2)cc(=O)n(C)c1=O | 0.9 | 1.1 | -5.1 | 96.0 | -0.6 | -6.5 | ·
COc1ccc(S(=O)(=O)CC2(O)CCN(C(=O)C(C)(C)C)CC2)cc1 | -0.1 | -2.7 | -1.4 | 97.0 | -0.3 | -2.0 | ·
OCCCN=c1cc(-c2ccccc2)oc2ccc(Cl)cc12 | -3.0 | 0.0 | -1.4 | 101.0 | -0.5 | -1.0 | ·
CC1CC(C)CN(C(=O)CCc2nnc3ccc(N4CCCCC4)nn23)C1 (centres undefined) | -0.5 | -2.4 | -5.1 | 97.0 | -0.3 | 9.6 | 98.0
